Beta2AR agonist: beta2AR agonists driving receptor internalization, primary screen, cell-based, FAP fluorogen, flow cytometry | 340,000 tested, 0.43% active | Beta-2 adrenergic receptor (Homo sapiens), P07550 | response, % (no concentration beside the values) | AID 504454, 2011 | Am2.2-beta2AR cells;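 active means response above a set limit, near 3 SD of response in nonfluorescent compounds, cut at about 42% in these data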
Target sequence (P07550 whole entry, looked up): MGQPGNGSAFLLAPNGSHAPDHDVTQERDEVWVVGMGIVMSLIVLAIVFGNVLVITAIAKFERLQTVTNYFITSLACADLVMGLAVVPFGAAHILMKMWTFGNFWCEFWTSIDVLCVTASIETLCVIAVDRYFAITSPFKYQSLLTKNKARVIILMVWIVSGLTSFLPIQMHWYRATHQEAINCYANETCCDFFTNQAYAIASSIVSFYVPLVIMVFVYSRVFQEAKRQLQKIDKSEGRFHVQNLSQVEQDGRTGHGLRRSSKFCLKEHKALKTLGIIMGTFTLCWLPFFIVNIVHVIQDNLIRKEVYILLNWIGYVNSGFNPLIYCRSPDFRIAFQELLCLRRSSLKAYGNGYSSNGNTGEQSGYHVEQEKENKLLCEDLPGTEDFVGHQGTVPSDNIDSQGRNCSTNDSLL
MC4R antag cAMP: MC4R antagonists of cAMP signaling, primary screen, cell-based, TR-FRET, antagonist arm of biased-ligand search; Melanocortin receptor 4 (Homo sapiens), P32245; MC4R-expressing cells, MTII-stimulated cAMP, LANCE TR-FRET; inhibition, % at 6.5 µM; 360,000 tested, 0.48% active;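 active means inhibition above its plate's cutoff, the mean of tested wells on that plate plus 3 SD, cut at about 29% in these data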
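Assay system: U2OS-MC4R stable cell line; Also added: Melanotan II; Technique: Eu-cAMP/anti-cAMP TR-FRET, emission 671 nm; Times: 30-min compound, 1-h challenge, 1-h detection, room temperature.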
MC4R barr agon: MC4R agonists recruiting beta-arrestin, primary screen, cell-based, luminescence, agonist arm of biased-ligand search. Melanocortin receptor 4 (Homo sapiens), P32245. U2OS MC4R beta-arrestin complementation; percent of melanotan II response, DMSO zero. activation, % at 8.9 µM. 360,000 tested, 0.98% active. AID 540308, 2011;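 active means activation above a per-plate cutoff, the mean activation of sample wells on that plate plus 3 SD, cut at about 8% in these data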
TAAR1 ag: human TAAR1 agonists, primary screen, Fluo-8 calcium fluorescence, CHO RD-HGA16 cells; activation, % at 3 µM; vehicle wells 0%, saturating PEA agonist 100%; Trace amine-associated receptor 1 (Homo sapiens), Q96RJ0; 360,000 tested, 0.99% active;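 active means activation above the mean activation of all test compounds in the run plus 3 SD, cut at about 38% in these data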
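Signal – calcium-sensitive Fluo-8 signal, excitation 470-495, emission 515-575 nm · System – RD-HGA16 (CHO) cells co-expressing Gα16 and hTAAR1 · Incubation – 17-24 h seeding, 75 min 37 °C dye, 30 min RT · Compound dosing – 3 µM single concentration · Repeats – no replicates (n 1)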
m5-HT2A agonist: mouse Htr2a agonists via beta-arrestin recruitment, primary screen, cell-based, luminescence; activation, % at 7.6 µM; 360,000 tested, 0.66% active; AID 624169, 2012; 5-hydroxytryptamine receptor 2A (Mus musculus), P35363; CHO-K1 mHTR2A beta-arrestin complementation; percent of 30 µM serotonin response;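 active means activation above a run cutoff, the mean activation of all tested compounds plus 3 SD, cut at about 14% in these data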
TAAR1 antag: human TAAR1 antagonists, primary screen, Fluo-8 calcium fluorescence, CHO RD-HGA16 cells; 360,000 tested, 1.5% active; Trace amine-associated receptor 1 (Homo sapiens), Q96RJ0; antagonist; AID 624466, 2012; inhibition, % at 3 µM;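 active means inhibition above a per-plate cutoff, the mean inhibition of test compounds on that plate plus 3 SD, cut at about 49% in these data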
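Assay system: CHO-derived RD-HGA16 cells stably expressing human TAAR1 plus Gα16. Timing: 140 s kinetic read after compound, 140 s after agonist. Technique: kinetic Fluo-8 calcium fluorescence measurement. Measure: % inhibition of agonist calcium response.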
OPRM1 ag: OPRM1 agonists via beta-arrestin recruitment, confirmation, counter-screen for mouse HTR2A agonist project, cell-based, luminescence, single concentration | activation, % at 9.3 µM | U2OS OPRM1 beta-arrestin PathHunter; DMSO 0%, DAMGO 9.3 µM 100% | 2,300 tested, 5.3% active | shares compounds with m5-HT2A agonist;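 active means mean activation above the mean of DMSO-only wells plus 3 SD, cut at about 0.5% in these data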
HTR2A ag conf: mouse HTR2A agonists, beta-arrestin recruitment, confirmation, cell-based, luminescence, CHO-K1 PathHunter, triplicate; activation, % at 7.6 µM; 2,300 tested, 19% active; DMSO 0%, 30 µM serotonin 100%; shares compounds with m5-HT2A agonist;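 active means mean activation across triplicates above the hit threshold derived in the original primary screen, cut at about 15% in these data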
Large screens that a line does not name were inactive (follow-up assays come after a bar, where shown). An excerpt weighted towards active compounds, which were near 4.3% of everything screened.

CCCS(=O)(=O)NC(=O)C1(C)CCN(C(=O)C2(c3ccc(Cl)cc3)CCCC2)C1 (configuration not stated)	m5-HT2A agonist 16.5 (no result: Beta2AR agonist) | OPRM1 ag inactive | HTR2A ag conf inactive
Cc1ccccc1C(=O)N[C@H](C(=O)N1CCC[C@H]1C(=O)NCc1ccccc1)c1ccccc1	none (no result: Beta2AR agonist, MC4R antag cAMP, MC4R barr agon, m5-HT2A agonist)
CC1CN(C)C(C)c2c1oc1ccc([N+](=O)[O-])cc21 (configuration not stated)	m5-HT2A agonist 22 | OPRM1 ag inactive | HTR2A ag conf inactive
Cc1cc(CSc2nc(C)cc(=O)[nH]2)c2ncccc2c1	m5-HT2A agonist 16.5 | OPRM1 ag inactive | HTR2A ag conf inactive
CCN(CC(=O)Nc1ccc2c(c1)OCCO2)C(=O)CC(NC(C)=O)c1ccccc1 (configuration not stated)	m5-HT2A agonist 18 | OPRM1 ag inactive | HTR2A ag conf inactive
Nc1ccc(CC(N)c2csc(Nc3cc(Oc4ccccc4)ncn3)n2)cc1 (configuration not stated)	none (no result: Beta2AR agonist)
N#CCc1ccc(NC(=O)CSc2nnc(C3CC3)n2C2CC2)cc1	none
COc1ccc(NC2c3ccccc3C(=O)N2Cc2ccco2)cc1OC (configuration not stated)	none
O=C(Nc1cccc([N+](=O)[O-])c1)c1ccc([N+](=O)[O-])o1	none (no result: Beta2AR agonist)
O=C(O)CSc1c(-c2cccs2)[nH]c2ccccc12	m5-HT2A agonist 16.4 | OPRM1 ag inactive | HTR2A ag conf inactive
CC(C)(C)NC(=O)CN(C(=O)CNC(=O)c1cccs1)c1ccccc1F	m5-HT2A agonist 16 | OPRM1 ag inactive | HTR2A ag conf inactive
COc1ccc(C(C(=O)NC2CCCC2)N(Cc2ccccc2)C(=O)c2snc(C(N)=O)c2N)cc1OC (configuration not stated)	m5-HT2A agonist 16 | OPRM1 ag inactive | HTR2A ag conf inactive
Cc1cccc(N2CCN(C(=S)Nc3ccc4nc(N5CCOCC5)cc(C)c4c3)CC2C)c1 (configuration not stated)	m5-HT2A agonist 16.1 | OPRM1 ag inactive | HTR2A ag conf inactive
C=C(C)CN1CCN(S(=O)(=O)c2ccc(C)c(N(C)S(=O)(=O)c3ccc(C)cc3)c2C)CC1	m5-HT2A agonist 22.0 | OPRM1 ag inactive | HTR2A ag conf inactive
COc1ccccc1N=Cc1nc(-c2ccccc2)oc1OC(C)=O	none
CCOC(=O)C1=CCN(S(=O)(=O)c2ccc([N+](=O)[O-])cc2)C1c1ccc(C)cc1 (configuration not stated)	none (no result: Beta2AR agonist, MC4R antag cAMP, MC4R barr agon, m5-HT2A agonist)
COc1ccc(S(=O)(=O)N2CCN(CC(=O)NCCc3cccs3)CC2)cc1	none
O=C(Cc1ccc(Cl)cc1)NCCc1c[nH]c2ccccc12	none
CN(C(=O)COC(=O)c1cncc(Br)c1)C1CCCCC1	m5-HT2A agonist 19 | OPRM1 ag inactive | HTR2A ag conf inactive
N#CCN1CCCC(C(N)=O)C1 (configuration not stated)	m5-HT2A agonist 19.5 | OPRM1 ag inactive | HTR2A ag conf inactive
COc1ccc(C)cc1S(=O)(=O)n1c([N+](=O)[O-])cnc1C	m5-HT2A agonist 15 | OPRM1 ag inactive | HTR2A ag conf inactive
Cc1cccc(C)c1NC(=O)C1(C)CSCC(=O)N1CCOc1ccccc1 (configuration not stated)	none (no result: Beta2AR agonist, MC4R antag cAMP, MC4R barr agon)
CCc1c(C2CC2)ncn1Cc1cccc(-c2ccccc2)c1	none (no result: Beta2AR agonist, MC4R antag cAMP, MC4R barr agon)
CC(C)c1ccc(NC(=O)C2Cc3c(-c4ccc(Cl)cc4)ccnc3O2)cc1 (configuration not stated)	none (no result: Beta2AR agonist)
